Source: ChEMBL document CHEMBL4823272 (Eur J Med Chem, 2021)
Activity calls are given as the source filed them. The calls are words filed in the database; no cut-off is given here.

Columns and labels:
[1] = target: T1, Amyloid-beta precursor protein (Homo sapiens, UniProt P05067); experiment: Inhibition of human amyloid beta (1 to 40) fibrillization at 100 uM measured every 15 mins by Thioflavin-T fluorescence assay relative to control
[2] = target: T1, Amyloid-beta precursor protein; experiment: Inhibition of human biotinylated amyloid beta (1 to 42) oligomerization measured after 1 hr by ELISA
How it was run: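 HFIP/TFA-treated biotinylated Aβ1-42 in DMSO/OFB buffer incubated with compound 1 h at room temperature, stopped with 0.3% Tween 20. Captured on NeutrAvidin-coated plates blocked with OFB-T (pH 7.50), 2 h at 150 rpm. Streptavidin-HRP 1:10,000 for 1 h, TMB/H₂O₂, stopped with 2% H₂SO₄, read at 450 nm. IC50 from 4-parameter logistic fit normalized to DMSO and Tween-20 controls.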

SIM-A9 [3] = experiment: Anti-inflammatory activity in mouse SIM-A9 cells assessed as inhibition of LPS-induced TNF-alpha production at 2.7 uM measured after 24 hrs by ELISA; format: functional, cell-based
How it was run: (§1)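 SIM-A9 cells seeded 0.25 × 10⁶/well a day ahead, then given 5 ng/mL LPS with compound for 24 h. Supernatants assayed by sandwich ELISA: capture antibody 1:250, detection antibody 1:250, avidin-HRP, TMB, stop with 2 N H₂SO₄. Read at 450 nm, 570 nm correction. Mean ± SD, n = 3.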

SIM-A9 [4] = experiment: Anti-inflammatory activity in mouse SIM-A9 cells assessed as inhibition of LPS-induced IL-6 production at 2.7 uM measured after 24 hrs by ELISA; format: functional, cell-based
How it was run: as §1

SIM-A9 [5] = experiment: Anti-inflammatory activity in LPS-stimulated mouse SIM-A9 cells assessed as downregulation of COX-2 expression at 2.7 uM measured after 24 hrs by Western blot analysis; format: functional, cell-based
How it was run: (§2)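 SIM-A9 murine microglia in DMEM-F12 with 10% FBS and 5% horse serum, seeded 0.25 × 10⁶ cells/well one day before. Stimulated with 5 ng/mL LPS plus compound for 24 h. Cells lysed in RIPA with protease inhibitors, protein by Micro BCA. Equal protein on SDS-PAGE, PVDF transfer, probed with iNOS, COX-2 and tubulin antibodies (1:1000), HRP chemiluminescence.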

SIM-A9 [6] = experiment: Anti-inflammatory activity in LPS-stimulated mouse SIM-A9 cells assessed as downregulation of iNOS expression at 2.7 uM measured after 24 hrs by Western blot analysis; format: functional, cell-based
How it was run: as §2

[7] = Drug concentration in CD-1 mouse plasma at 5 mg/kg, po measured after 0.5 hrs by LC-MS/MS analysis; format: ADME, organism-based
How it was run: (§3)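 Male CD-1 mice dosed 5 mg/kg orally, n = 3 per time point. At 0.5 and 2.5 h, blood taken by cardiac puncture, then transcardial PBS perfusion. Brains homogenized in three volumes of PBS. Samples precipitated with cold acetonitrile, supernatant diluted with two volumes of 0.1% formic acid water, measured by LC-MS/MS. Brain/plasma ratio from these levels.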

[8] = Drug concentration in CD-1 mouse plasma at 5 mg/kg, po measured after 2.5 hrs by LC-MS/MS analysis; format: ADME, organism-based
How it was run: as §3

[9] = Drug concentration in CD-1 mouse brain at 5 mg/kg, po measured after 0.5 hrs by LC-MS/MS analysis; format: ADME, organism-based
How it was run: as §3

[10] = Drug concentration in CD-1 mouse brain at 5 mg/kg, po measured after 2.5 hrs by LC-MS/MS analysis; format: ADME, organism-based
How it was run: as §3

[11] = Ratio of drug concentration in brain to plasma of CD-1 mouse at 5 mg/kg, po after 0.5 hrs; format: ADME, organism-based; conditions: read-out: BPR
How it was run: as §3

[12] = Ratio of drug concentration in brain to plasma of CD-1 mouse at 5 mg/kg, po after 2.5 hrs; format: ADME, organism-based; conditions: read-out: BPR
How it was run: as §3

SIM-A9 [13] = experiment: Induction of phagocytosis in LPS-stimulated mouse SIM-A9 cells assessed as increase in FITC signal measured after 24 hrs by FITC analysis; format: functional, cell-based
How it was run: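 SIM-A9 cells given LPS plus compound for 24 h, then FITC-labelled killed E. coli bioparticles at 0.125 mg/mL final for 1 h at 37 °C. Extracellular signal quenched with 0.4% trypan blue. Intracellular FITC read at Ex 494/Em 518. Mean ± SD.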

SIM-A9 [14] = experiment: Anti-inflammatory activity in mouse SIM-A9 cells assessed as inhibition of LPS-induced NO production at 2.7 uM measured after 24 hrs by Griess reagent based assay; format: functional, cell-based
How it was run: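 SIM-A9 cells given 5 ng/mL LPS with compound for 24 h. Conditioned medium mixed with sulfanilamide, then N-naphthyl-ethylenediamine, 5–10 min dark at room temperature. Absorbance at 520–550 nm, NO quantified against a standard curve. n = 3.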

T1 sequence (P05067 whole entry): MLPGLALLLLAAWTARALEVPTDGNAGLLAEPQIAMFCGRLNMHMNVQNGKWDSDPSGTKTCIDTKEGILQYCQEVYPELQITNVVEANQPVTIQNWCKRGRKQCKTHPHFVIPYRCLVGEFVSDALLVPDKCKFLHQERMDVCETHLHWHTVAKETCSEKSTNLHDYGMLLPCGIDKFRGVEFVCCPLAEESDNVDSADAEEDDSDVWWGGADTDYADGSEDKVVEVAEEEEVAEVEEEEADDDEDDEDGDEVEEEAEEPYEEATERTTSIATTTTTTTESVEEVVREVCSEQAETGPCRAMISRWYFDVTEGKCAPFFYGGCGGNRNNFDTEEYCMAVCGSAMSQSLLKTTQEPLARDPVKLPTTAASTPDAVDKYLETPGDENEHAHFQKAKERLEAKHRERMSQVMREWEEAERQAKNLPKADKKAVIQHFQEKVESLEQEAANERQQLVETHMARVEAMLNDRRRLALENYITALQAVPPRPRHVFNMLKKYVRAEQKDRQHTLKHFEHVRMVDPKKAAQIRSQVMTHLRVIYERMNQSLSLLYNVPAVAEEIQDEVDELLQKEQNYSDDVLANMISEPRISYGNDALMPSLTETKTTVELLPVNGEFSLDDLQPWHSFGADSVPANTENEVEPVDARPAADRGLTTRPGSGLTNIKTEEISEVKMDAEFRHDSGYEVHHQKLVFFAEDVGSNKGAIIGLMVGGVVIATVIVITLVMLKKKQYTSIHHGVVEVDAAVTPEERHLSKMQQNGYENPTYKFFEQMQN

SMILES	inhibition [1]	IC50 [2]	other results
CNS(=O)(=O)c1cc(-c2nnn[nH]2)c(NCc2ccco2)cc1Cl	14.1%		
CNC(=O)c1cc(C(=O)O)c(NCc2ccco2)cc1Cl	19.1%	Not Active	
COc1ccc(C(O)C(F)(F)F)c(NCc2cscn2)c1 (stereo not drawn)	6.49%		
O=C(O)c1cc(C(=O)N2CCOCC2)c(Cl)cc1NCc1ccco1	34%	Not Active	
CNS(=O)(=O)c1cc(C(O)C(F)(F)F)c(NCc2ccco2)cc1Cl (stereo not drawn)		Not Active	
CNS(=O)(=O)c1cc(-c2noc(=O)[nH]2)c(NCc2ccco2)cc1Cl	20.2%	Not Active	
O=C(O)c1cc(S(=O)(=O)N2CCOCC2)c(Cl)cc1NCc1ccco1	inactive		
CNC(=O)c1cc(S(=O)(=O)NC)c(Cl)cc1NCc1ccco1	inactive		Activity (SIM-A9 [13]): Active
CNS(=O)(=O)c1cc(CO)c(NCc2ccco2)cc1Cl	15%		
OC(c1ccc(Cl)cc1NCc1ccco1)C(F)(F)F (stereo not drawn)	60.7%	Not Active	Activity (SIM-A9 [3]): Active; Activity (SIM-A9 [4]): Active; Activity (SIM-A9 [14]): Active; Activity (SIM-A9 [5]): Active; Activity (SIM-A9 [6]): Active
O=C(O)c1cc(S(=O)(=O)N2CCCCC2)c(Cl)cc1NCc1ccco1	19.1%	Not Active	
CNS(=O)(=O)c1cc(C(=O)O)c(NCC2CCCO2)cc1Cl (stereo not drawn)	17.5%		IC50 ([2]; read-out: IC50): 136 µM
COc1ccc(C(O)C(F)(F)F)c(NCc2ccco2)c1 (stereo not drawn)	36.8%	Not Active	
O=C(O)c1ccc(Cl)cc1NCc1ccco1	20.2%	Not Active	
CNS(=O)(=O)c1cc(C(=O)N(C)C)c(NCc2ccco2)cc1Cl	25.2%		Activity (SIM-A9 [13]): Active; concentration at 0.5 h [7]: 302 ng/mL; concentration at 2.5 h [8]: 83.2 ng/mL; concentration at 0.5 h [9]: 61.1 ng/g; concentration at 2.5 h [10]: 18.5 ng/g; Kp at 0.5 h [11]: 0.2; Kp at 2.5 h [12]: 0.22
OC(c1ccc(Cl)cc1NCc1cscn1)C(F)(F)F (stereo not drawn)	27.9%	Not Active	
CN(C)C(=O)c1cc(C(=O)O)c(NCc2ccco2)cc1Cl	18.4%	Not Active	
O=C(O)c1ccc(F)cc1NCc1ccco1	12.4%		
O=C(O)c1cc(S(=O)(=O)NC2CCCCC2)c(Cl)cc1NCc1ccco1	11.3%		
OC(c1ccc(Br)cc1NCc1ccco1)C(F)(F)F (stereo not drawn)	81.3%	Not Active	Activity (SIM-A9 [3]): Active; Activity (SIM-A9 [4]): Active; Activity (SIM-A9 [14]): Active; Activity (SIM-A9 [5]): Active; Activity (SIM-A9 [6]): Active
OC(c1ccc(Br)cc1NCc1cscn1)C(F)(F)F (stereo not drawn)	33%	Not Active	Activity (SIM-A9 [13]): Active
NC(=O)c1cc(C(=O)O)c(NCc2ccco2)cc1Cl	32.4%	Not Active	
CCNC(=O)c1cc(C(=O)O)c(NCc2ccco2)cc1Cl	24.6%	Not Active	
O=C(O)c1cc(C(=O)N2CCCCC2)c(Cl)cc1NCc1ccco1	11%	Not Active	

More lines, main results first:

inhibition [1]	IC50 [2]	SMILES	other results
inactive		CN(C)S(=O)(=O)c1cc(C(=O)O)c(NCc2ccco2)cc1Cl	
inactive		CNS(=O)(=O)c1cc(C(N)=O)c(NCc2ccco2)cc1Cl	Activity (SIM-A9 [3]): Active; Activity (SIM-A9 [4]): Active; Activity (SIM-A9 [5]): Active; Activity (SIM-A9 [6]): Active; concentration at 0.5 h [7]: 38.2 ng/mL; concentration at 2.5 h [8]: 29.3 ng/mL; concentration at 0.5 h [9]: 5.2 ng/g; concentration at 2.5 h [10]: 3.5 ng/g; Kp at 0.5 h [11]: 0.14; Kp at 2.5 h [12]: 0.12
11.8%	Not Active	O=C(O)c1cc(S(=O)(=O)NCc2ccccc2)c(Cl)cc1NCc1ccco1	
29.2%	Not Active	O=C(O)c1cc(S(=O)(=O)NC2CC2)c(Cl)cc1NCc1ccco1	
17.6%		CC(NS(=O)(=O)c1cc(C(=O)O)c(NCc2ccco2)cc1Cl)c1ccccc1 (stereo not drawn)	
21.3%		CCNS(=O)(=O)c1cc(C(=O)O)c(NCc2ccco2)cc1Cl	
inactive	Not Active	O=C(O)c1cc(S(=O)(=O)NCCc2ccccc2)c(Cl)cc1NCc1ccco1	
39.2%		CCCCCCNS(=O)(=O)c1cc(C(=O)O)c(NCc2ccco2)cc1Cl	
27.1%		CNS(=O)(=O)c1cc(C(=O)OC)c(NCc2ccco2)cc1Cl	
29.4%	Not Active	O=C(Nc1ccccc1)c1cc(C(=O)O)c(NCc2ccco2)cc1Cl	
8.56%	Not Active	NS(=O)(=O)c1cc(C(=O)O)c(NCc2ccco2)cc1Cl [FUROSEMIDE]	concentration at 0.5 h [7]: 1730 ng/mL; concentration at 2.5 h [8]: 1630 ng/mL; concentration at 0.5 h [9]: 8.7 ng/g; concentration at 2.5 h [10]: 7.8 ng/g; Kp at 0.5 h [11]: 0.005; Kp at 2.5 h [12]: 0.005
inactive	Not Active	Cc1ccc(CNS(=O)(=O)c2cc(C(=O)O)c(NCc3ccco3)cc2Cl)cc1	
inactive		CN(Cc1ccccc1)S(=O)(=O)c1cc(C(=O)O)c(NCc2ccco2)cc1Cl	Activity (SIM-A9 [3]): Active; Activity (SIM-A9 [4]): Active; Activity (SIM-A9 [5]): Active; Activity (SIM-A9 [6]): Active; Activity (SIM-A9 [13]): Active; concentration at 0.5 h [7]: 1030 ng/mL; concentration at 2.5 h [8]: 873 ng/mL; concentration at 0.5 h [9]: 0.8 ng/g; concentration at 2.5 h [10]: 0.1 ng/g; Kp at 0.5 h [11]: 0.0008
27.8%	Not Active	COc1ccc(CNS(=O)(=O)c2cc(C(=O)O)c(NCc3ccco3)cc2Cl)cc1	
inactive		CNS(=O)(=O)c1cc(C(=O)O)c(NCc2ccco2)cc1Cl	Activity (SIM-A9 [13]): Active
17.4%		O=C(O)c1cc(S(=O)(=O)Nc2ccccc2)c(Cl)cc1NCc1ccco1	
